# Measurements reported in ChEMBL document CHEMBL4813976, “Rational drug design of benzothiazole-based derivatives as potent signal transducer and activator of transcription 3 (STAT3) signaling pathway inhibitors” (Eur J Med Chem, 2021).
# Calls of active or inactive are those of the source. The rule behind the calls is not given here.
# How the values were obtained:
# [1] = biological target: T1, Signal transducer and activator of transcription 3 (Homo sapiens, UniProt P40763); assay: Inhibition of IL-6 induced STAT3 transcriptional activity in human HepG2 cells incubated for 1 hr followed by stimulation with IL-6 for 5.5 hrs by luciferase reporter gene assay; assay type: cell-based
# In short: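 STAT3-dependent luciferase reporter assay in HepG2 cells with IL-6 stimulation; IC50 given as mean ± SD of at least three independent experiments.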
# [2] = test system: HEL; assay: Antiproliferative activity against human HEL cells harboring JAK2 V617F mutant assessed as inhibition of cell growth incubated for 72 hrs by MTT assay; assay type: functional, cell-based
# In short: (§1)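 MTT proliferation assay; MDA-MB-468 grown in DMEM/F-12 and HEL in high-glucose DMEM, each with 10% FBS and penicillin/streptomycin, at 37 °C under 5% CO₂. IC50 given as mean ± SD of at least three independent experiments.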
# [3] = test system: MDA-MB-468; assay: Antiproliferative activity against human MDA-MB-468 cells overexpressing STAT3 assessed as inhibition of cell growth incubated for 72 hrs by MTT assay; assay type: functional, cell-based; settings: MDA-MB-468, 72 h; in short: as §1
# [4] = test system: MDA-MB-453; assay: Antiproliferative activity against human MDA-MB-453 cells expressing low levels of STAT3 assessed as inhibition of cell growth incubated for 72 hrs by MTT assay; assay type: functional, cell-based; settings: MDA-MB-453, 72 h
# In short: (§2)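 MTT proliferation assay on MCF-7 and MDA-MB-453 cells; IC50 given as mean ± SD of at least two independent experiments.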
# [5] = test system: MCF7; assay: Antiproliferative activity against human MCF7 cells expressing low levels of STAT3 assessed as inhibition of cell growth incubated for 72 hrs by MTT assay; assay type: functional, cell-based; settings: MCF7, 72 h; in short: as §2
# [6] = biological target: T1, Signal transducer and activator of transcription 3; assay: Inhibition of STAT3 phosphorylation at Tyr705 residue in human HEL cells expressing JAK2 V617F mutant measured after 24 hrs by Western blot analysis; assay type: cell-based; settings: dose 1.25-5 µM
# In short: (§3)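 Cells were treated for 24 h, then lysed in hot 2% SDS with boiling, and protein was quantified by BCA. Lysates were run on SDS-PAGE, transferred to nitrocellulose and blocked with 3% milk in TBST. Membranes were probed overnight at 4 °C with 1:1000 antibodies to pSTAT3 Tyr705, pSTAT3 Ser727, STAT3, c-Myc, MCL-1, β-actin and GAPDH. Detection used HRP secondaries and ECL.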
# [7] = biological target: T1, Signal transducer and activator of transcription 3; assay: Inhibition of STAT3 phosphorylation at Ser727 residue in human HEL cells expressing JAK2 V617F mutant measured after 24 hrs by Western blot analysis; assay type: cell-based; settings: dose 1.25-5 µM; in short: as §3
# [8] = biological target: T1, Signal transducer and activator of transcription 3; assay: Inhibition of STAT3 phosphorylation at Tyr705 residue in human MDA-MB-468 cells measured after 24 hrs by Western blot analysis; assay type: cell-based; settings: dose 1.25-5 µM; in short: as §3
# [9] = biological target: T1, Signal transducer and activator of transcription 3; assay: Inhibition of STAT3 phosphorylation at Ser727 residue in human MDA-MB-468 cells measured after 24 hrs by Western blot analysis; assay type: cell-based; settings: dose 1.25-5 µM; in short: as §3
# [10] = biological target: T1, Signal transducer and activator of transcription 3; assay: Inhibition of STAT3 in human HEL cells expressing JAK2 V617F mutant cells assessed as downregulation of c-Myc protein expression at 1.25 to 5 uM incubated for 24 hrs by western blot analysis; assay type: cell-based; settings: dose 1.25-5 µM; in short: as §3
# [11] = biological target: T1, Signal transducer and activator of transcription 3; assay: Inhibition of STAT3 in human HEL cells expressing JAK2 V617F mutant cells assessed as downregulation of MCL-1 protein expression at 1.25 to 5 uM incubated for 24 hrs by western blot analysis; assay type: cell-based; settings: dose 1.25-5 µM; in short: as §3
# [12] = biological target: T1, Signal transducer and activator of transcription 3; assay: Inhibition of STAT3 in human MDA-MB-468 cells assessed as downregulation of c-Myc protein expression at 1.25 to 5 uM incubated for 24 hrs by western blot analysis; assay type: cell-based; settings: dose 1.25-5 µM; in short: as §3
# [13] = biological target: T1, Signal transducer and activator of transcription 3; assay: Inhibition of STAT3 in human MDA-MB-468 cells assessed as downregulation of MCL-1 protein expression at 1.25 to 5 uM incubated for 24 hrs by western blot analysis; assay type: cell-based; settings: dose 1.25-5 µM; in short: as §3
# [14] = biological target: Vascular endothelial growth factor receptor 1 (Homo sapiens) (UniProt P17948); assay: Inhibition of VEGFR1 (unknown origin) at 1 uM by ELISA
# [15] = biological target: Platelet-derived growth factor receptor beta (Homo sapiens) (UniProt P09619); assay: Inhibition of PDGFRbeta (unknown origin) at 1 uM by ELISA
# [16] = biological target: Receptor tyrosine-protein kinase erbB-2 (Homo sapiens) (UniProt P04626); assay: Inhibition of ERBB2 (unknown origin) at 1 uM by ELISA
# [17] = biological target: Receptor tyrosine-protein kinase erbB-4 (Homo sapiens) (UniProt Q15303); assay: Inhibition of ERBB4 (unknown origin) at 1 uM by ELISA
# [18] = biological target: Insulin-like growth factor 1 receptor (Homo sapiens) (UniProt P08069); assay: Inhibition of IGF1R (unknown origin) at 1 uM by ELISA
# [19] = test system: MDA-MB-468; assay: Induction of apoptosis in human MDA-MB-468 cells at 1.25 to 5 uM measured after 48 hrs by AnnexinV-FITC/PI staining based flow cytometry analysis; assay type: functional, cell-based; settings: dose 1.25-5 µM
# In short: (§4)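 Cells were seeded overnight, then exposed to DMSO or compound for 48 h. They were washed twice in PBS and resuspended in binding buffer with Annexin V-FITC and propidium iodide. After 15 min at room temperature in the dark, cells were analysed by flow cytometry; data are representative of three independent experiments.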
# [20] = test system: HEL; assay: Induction of apoptosis in human HEL cells expressing JAK2 V617F mutant cells at 1.25 to 5 uM measured after 48 hrs by AnnexinV-FITC/PI staining based flow cytometry analysis; assay type: functional, cell-based; settings: dose 1.25-5 µM; in short: as §4
# [21] = test system: MDA-MB-468; assay: Induction of cell cycle arrest in human MDA-MB-468 cells assessed as increase in accumulation at G2/M phase after 48 hrs by PI/RNase staining based flow cytometry; assay type: functional; settings: dose 1.25-5 µM
# In short: (§5)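 Cells were seeded overnight, then exposed to DMSO or increasing compound concentrations for 48 h. They were fixed in ice-cold 80% ethanol overnight, stained with PI containing RNase for 30 min at 37 °C, and analysed by flow cytometry.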
# [22] = test system: HEL; assay: Induction of cell cycle arrest in human HEL cells expressing JAK2 V617F mutant cells assessed as increase in accumulation at G2/M phase after 48 hrs by PI/RNase staining based flow cytometry; assay type: functional; settings: dose 1.25-5 µM; in short: as §5
# [23] = test system: MDA-MB-468; assay: Induction of cell cycle arrest in human MDA-MB-468 cells assessed as decrease in accumulation at G1 phase after 48 hrs by PI/RNase staining based flow cytometry; assay type: functional; settings: dose 1.25-5 µM; in short: as §5
# [24] = test system: HEL; assay: Induction of cell cycle arrest in human HEL cells expressing JAK2 V617F mutant cells assessed as decrease in accumulation at G1 phase after 48 hrs by PI/RNase staining based flow cytometry; assay type: functional; settings: dose 1.25-5 µM; in short: as §5
# [25] = biological target: T1, Signal transducer and activator of transcription 3; assay: Binding affinity to His-tagged STAT3-SH2 domain (127 to 722 residues) (unknown origin) by surface plasmon resonance analysis
# In short: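 SPR on a Biacore T200 with STAT3 SH2 domain. Analytes were run as concentration series, and KD was taken as the equilibrium constant.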
# [26] = biological target: T1, Signal transducer and activator of transcription 3; assay: Displacement of 5'-FAM-GpYLPQTV-NH2 from His-tagged STAT3-SH2 domain (127 to 722 residues) (unknown origin) assessed as binding rate at 100 uM […] by fluorescence polarization assay; settings: time 90.0 min
# [27] = biological target: T1, Signal transducer and activator of transcription 3; assay: Displacement of 5'-FAM-GpYLPQTV-NH2 from His-tagged STAT3-SH2 domain (127 to 722 residues) (unknown origin) assessed as binding rate at 50 uM […] by fluorescence polarization assay; settings: time 90.0 min
# [28] = biological target: T1, Signal transducer and activator of transcription 3; assay: Displacement of 5'-FAM-GpYLPQTV-NH2 from His-tagged STAT3-SH2 domain (127 to 722 residues) (unknown origin) assessed as binding rate at 20 uM […] by fluorescence polarization assay; settings: time 90.0 min
# [29] = test system: HEL; assay: Effect on STAT3 expression in human HEL cells expressing JAK2 V617F mutant at 1.25 to 5 uM measured after 24 hrs by Western blot analysis; assay type: functional, cell-based; settings: dose 1.25-5 µM; in short: as §3
# [30] = test system: MDA-MB-468; assay: Effect on STAT3 expression in human MDA-MB-468 cells at 1.25 to 5 uM measured after 24 hrs by Western blot analysis; assay type: functional, cell-based; settings: dose 1.25-5 µM; in short: as §3
# T1 sequence (P40763 whole entry): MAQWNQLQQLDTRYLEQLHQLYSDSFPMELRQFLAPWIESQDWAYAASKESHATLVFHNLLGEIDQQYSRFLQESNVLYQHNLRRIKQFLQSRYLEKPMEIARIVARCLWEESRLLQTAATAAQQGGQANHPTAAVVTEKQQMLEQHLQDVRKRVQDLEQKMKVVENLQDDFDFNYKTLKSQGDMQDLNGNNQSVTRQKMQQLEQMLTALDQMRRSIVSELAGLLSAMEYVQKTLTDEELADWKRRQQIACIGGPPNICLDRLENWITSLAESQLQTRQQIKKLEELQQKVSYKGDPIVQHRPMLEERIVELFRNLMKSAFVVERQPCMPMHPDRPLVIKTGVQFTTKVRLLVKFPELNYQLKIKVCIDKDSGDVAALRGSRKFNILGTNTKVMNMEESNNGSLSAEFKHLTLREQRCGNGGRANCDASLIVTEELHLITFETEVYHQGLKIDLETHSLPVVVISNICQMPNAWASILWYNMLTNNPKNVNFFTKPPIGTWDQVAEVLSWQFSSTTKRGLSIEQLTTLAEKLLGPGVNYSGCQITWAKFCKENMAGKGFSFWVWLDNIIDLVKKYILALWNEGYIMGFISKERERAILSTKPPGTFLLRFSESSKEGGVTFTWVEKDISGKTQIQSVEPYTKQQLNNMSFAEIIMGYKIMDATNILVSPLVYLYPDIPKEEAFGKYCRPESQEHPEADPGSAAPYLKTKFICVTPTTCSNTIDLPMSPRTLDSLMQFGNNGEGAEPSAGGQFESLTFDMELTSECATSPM
# Insulin-like growth factor 1 receptor (Homo sapiens), sequence (P08069 31-736 limits assumed): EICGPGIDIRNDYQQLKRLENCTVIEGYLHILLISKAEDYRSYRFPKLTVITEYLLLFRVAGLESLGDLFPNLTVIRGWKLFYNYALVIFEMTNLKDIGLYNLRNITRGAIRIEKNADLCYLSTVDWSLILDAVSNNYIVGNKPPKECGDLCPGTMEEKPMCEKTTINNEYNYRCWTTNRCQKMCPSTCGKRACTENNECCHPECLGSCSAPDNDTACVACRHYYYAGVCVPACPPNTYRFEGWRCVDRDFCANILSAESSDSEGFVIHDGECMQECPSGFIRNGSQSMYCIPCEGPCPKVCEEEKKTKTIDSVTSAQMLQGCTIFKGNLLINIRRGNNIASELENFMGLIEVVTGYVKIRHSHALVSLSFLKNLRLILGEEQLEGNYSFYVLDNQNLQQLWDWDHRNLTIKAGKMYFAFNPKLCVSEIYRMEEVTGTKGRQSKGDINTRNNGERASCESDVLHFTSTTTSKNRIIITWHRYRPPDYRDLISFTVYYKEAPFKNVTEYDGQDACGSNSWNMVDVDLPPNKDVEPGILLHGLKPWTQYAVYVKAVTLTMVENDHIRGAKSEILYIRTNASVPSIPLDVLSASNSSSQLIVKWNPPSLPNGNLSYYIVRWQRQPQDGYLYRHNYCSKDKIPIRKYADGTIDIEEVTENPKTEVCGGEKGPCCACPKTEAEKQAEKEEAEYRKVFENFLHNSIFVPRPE
# Insulin-like growth factor 1 receptor (Homo sapiens), sequence (P08069 741-1367 limits assumed): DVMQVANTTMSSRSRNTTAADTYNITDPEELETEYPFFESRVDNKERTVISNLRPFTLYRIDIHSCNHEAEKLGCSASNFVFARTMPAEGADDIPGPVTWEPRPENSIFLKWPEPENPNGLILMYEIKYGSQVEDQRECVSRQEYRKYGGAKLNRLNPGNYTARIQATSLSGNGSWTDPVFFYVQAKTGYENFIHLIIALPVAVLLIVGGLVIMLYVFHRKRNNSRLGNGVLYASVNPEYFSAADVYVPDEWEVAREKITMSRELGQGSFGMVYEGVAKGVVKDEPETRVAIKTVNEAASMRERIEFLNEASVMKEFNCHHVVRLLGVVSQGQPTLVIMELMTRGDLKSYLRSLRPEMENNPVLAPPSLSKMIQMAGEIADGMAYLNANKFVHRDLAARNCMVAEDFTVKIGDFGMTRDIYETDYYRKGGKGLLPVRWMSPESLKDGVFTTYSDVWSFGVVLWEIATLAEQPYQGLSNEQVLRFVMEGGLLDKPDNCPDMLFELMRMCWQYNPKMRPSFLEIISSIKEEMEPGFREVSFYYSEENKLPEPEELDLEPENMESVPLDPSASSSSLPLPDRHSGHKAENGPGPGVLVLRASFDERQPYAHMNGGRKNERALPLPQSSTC
# Vascular endothelial growth factor receptor 1 (Homo sapiens), sequence (P17948 whole entry): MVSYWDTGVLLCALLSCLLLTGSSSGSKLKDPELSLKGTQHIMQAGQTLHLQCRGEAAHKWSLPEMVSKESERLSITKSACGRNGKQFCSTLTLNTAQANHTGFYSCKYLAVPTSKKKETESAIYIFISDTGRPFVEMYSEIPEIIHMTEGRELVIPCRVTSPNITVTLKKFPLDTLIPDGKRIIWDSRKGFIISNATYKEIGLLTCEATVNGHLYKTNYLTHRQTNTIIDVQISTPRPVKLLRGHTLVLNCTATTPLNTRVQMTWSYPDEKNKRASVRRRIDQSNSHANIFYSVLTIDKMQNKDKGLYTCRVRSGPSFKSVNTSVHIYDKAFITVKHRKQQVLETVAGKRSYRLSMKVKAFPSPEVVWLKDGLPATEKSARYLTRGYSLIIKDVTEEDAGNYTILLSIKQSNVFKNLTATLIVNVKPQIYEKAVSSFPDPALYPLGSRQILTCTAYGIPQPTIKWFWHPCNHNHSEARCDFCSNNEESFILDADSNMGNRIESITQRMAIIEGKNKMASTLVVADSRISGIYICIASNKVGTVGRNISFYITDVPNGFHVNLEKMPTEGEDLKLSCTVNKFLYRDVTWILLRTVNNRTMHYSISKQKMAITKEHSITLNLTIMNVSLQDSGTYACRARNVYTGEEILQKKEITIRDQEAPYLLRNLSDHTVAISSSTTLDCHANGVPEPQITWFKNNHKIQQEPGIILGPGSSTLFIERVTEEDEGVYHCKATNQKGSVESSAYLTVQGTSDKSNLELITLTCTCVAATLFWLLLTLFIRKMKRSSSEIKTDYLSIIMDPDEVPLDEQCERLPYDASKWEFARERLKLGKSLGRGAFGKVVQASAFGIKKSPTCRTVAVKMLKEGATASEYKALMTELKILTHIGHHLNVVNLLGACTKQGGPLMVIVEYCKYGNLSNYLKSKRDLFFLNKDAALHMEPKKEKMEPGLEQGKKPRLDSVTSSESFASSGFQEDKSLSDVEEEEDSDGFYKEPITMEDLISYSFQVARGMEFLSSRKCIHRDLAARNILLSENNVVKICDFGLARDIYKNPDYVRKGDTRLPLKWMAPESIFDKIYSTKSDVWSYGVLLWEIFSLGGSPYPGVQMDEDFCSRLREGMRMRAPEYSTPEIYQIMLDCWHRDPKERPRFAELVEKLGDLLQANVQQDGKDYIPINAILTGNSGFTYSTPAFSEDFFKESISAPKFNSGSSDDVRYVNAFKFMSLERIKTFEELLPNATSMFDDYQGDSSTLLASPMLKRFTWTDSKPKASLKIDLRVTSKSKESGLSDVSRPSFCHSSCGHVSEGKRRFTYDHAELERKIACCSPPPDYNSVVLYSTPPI
# Receptor tyrosine-protein kinase erbB-2 (Homo sapiens), sequence (P04626 whole entry): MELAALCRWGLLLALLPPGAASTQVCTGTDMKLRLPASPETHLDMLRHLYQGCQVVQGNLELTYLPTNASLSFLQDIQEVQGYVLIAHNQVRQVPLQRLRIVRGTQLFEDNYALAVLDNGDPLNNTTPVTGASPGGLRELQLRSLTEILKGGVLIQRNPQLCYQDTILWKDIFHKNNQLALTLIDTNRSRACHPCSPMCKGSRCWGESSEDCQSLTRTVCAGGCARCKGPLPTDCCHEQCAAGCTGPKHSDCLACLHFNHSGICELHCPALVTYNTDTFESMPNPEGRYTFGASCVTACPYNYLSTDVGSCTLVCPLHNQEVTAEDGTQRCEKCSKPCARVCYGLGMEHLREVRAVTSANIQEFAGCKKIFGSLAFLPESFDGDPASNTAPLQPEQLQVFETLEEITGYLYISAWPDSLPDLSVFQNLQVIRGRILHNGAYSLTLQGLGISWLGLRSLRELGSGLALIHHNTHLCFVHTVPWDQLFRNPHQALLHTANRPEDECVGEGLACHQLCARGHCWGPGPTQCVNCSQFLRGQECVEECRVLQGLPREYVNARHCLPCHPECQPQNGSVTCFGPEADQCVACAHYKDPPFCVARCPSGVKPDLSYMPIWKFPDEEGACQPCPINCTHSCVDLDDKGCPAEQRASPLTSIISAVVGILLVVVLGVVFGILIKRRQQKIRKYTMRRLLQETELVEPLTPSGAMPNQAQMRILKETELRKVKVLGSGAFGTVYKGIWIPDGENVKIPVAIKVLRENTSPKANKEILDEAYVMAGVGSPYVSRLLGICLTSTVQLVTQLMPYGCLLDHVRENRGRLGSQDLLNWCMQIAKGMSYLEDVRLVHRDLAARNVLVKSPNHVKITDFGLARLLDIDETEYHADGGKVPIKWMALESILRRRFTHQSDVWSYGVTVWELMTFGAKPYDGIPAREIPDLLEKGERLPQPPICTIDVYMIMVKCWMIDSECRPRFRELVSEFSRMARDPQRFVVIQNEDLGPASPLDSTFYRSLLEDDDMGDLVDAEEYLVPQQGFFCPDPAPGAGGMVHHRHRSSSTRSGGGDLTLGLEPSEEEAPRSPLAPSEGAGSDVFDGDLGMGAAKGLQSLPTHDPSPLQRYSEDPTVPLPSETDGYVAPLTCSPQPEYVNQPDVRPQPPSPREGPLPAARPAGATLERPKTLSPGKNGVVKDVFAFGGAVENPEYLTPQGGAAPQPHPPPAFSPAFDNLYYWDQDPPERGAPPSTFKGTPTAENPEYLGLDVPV
SMILES,IC50 [1],IC50 [2],IC50 [3],IC50 [4],IC50 [5],inhibition [6],inhibition [7],inhibition [8],inhibition [9],inhibition [10],inhibition [11],inhibition [12],inhibition [13],inhibition [14],inhibition [15],inhibition [16],inhibition [17],inhibition [18],Activity [19],Activity [20],other results
CCCC(C)Oc1ccc(C(=O)Nc2ccc3nc(SCC(=O)N[C@@H](C)c4ccccc4)sc3c2)c(OC)c1C (stereo not given in full),0.16 µM,2.41 µM,1.04 µM,> 20 µM,> 20 µM,Dose-Dependent Effect,Dose-Dependent Effect,Dose-Dependent Effect,Dose-Dependent Effect,Active,Active,Active,Active,0%,0%,5.2%,0%,0%,Active,Active,Activity [21]: Dose-Dependent Effect; Activity [22]: Dose-Dependent Effect; Activity [23]: Dose-Dependent Effect; Activity [24]: Dose-Dependent Effect; Kd [25]: 0.0626 µM; Activity [26]: < 10%; Activity [27]: < 10%; Activity [28]: < 10%; Activity [29]: inactive; Activity [30]: inactive
CCCC(C)Oc1ccc(C(=O)Nc2ccc3nc(SCC(=O)N[C@@H](C)c4ccc(OC)cc4)sc3c2)c(OC)c1C (stereo not given in full),0.067 µM,1.11 µM,0.25 µM,> 20 µM,> 20 µM,Dose-Dependent Effect,Dose-Dependent Effect,Dose-Dependent Effect,Dose-Dependent Effect,Active,Active,Active,Active,0%,0%,9.6%,0%,0%,Active,Active,Activity [21]: Dose-Dependent Effect; Activity [22]: Dose-Dependent Effect; Activity [23]: Dose-Dependent Effect; Activity [24]: Dose-Dependent Effect; Kd [25]: 0.053 µM; Activity [26]: < 10%; Activity [27]: < 10%; Activity [28]: < 10%; Activity [29]: inactive; Activity [30]: inactive
